Compound activity deposited in PubChem by several laboratories.
Most compounds without a hit are left out; they make up all but 2.1% or so of the library.
APJ agonist – activates the human apelin receptor APJ; CHO-K1 APJ PathHunter beta-arrestin, luminescence; 0% DMSO wells, 100% apelin; activation, % at 20 µM; P35414; 330,000 tested, 0.11% active;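 active = activation more than six SD over the plate average, tested at 20 µM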;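 also: 0% = DMSO alone and 100% = apelin-13 at 10 nM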
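system = engineered CHO-K1 APJ arrestin reporter cells | input = 1000 cells per well | timing = overnight seeding, 90 min compound at 25 °C, 1 h detection | measured by = enzyme-fragment complementation luminescence | read-out = beta-arrestin recruitment to APJ as agonist activity, luminescent signal | control set = negative DMSO alone, positive Apelin-13 at 10 nM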
CXCR6 block – blocks human CXCR6 beta-arrestin recruitment; O00574; CHO-K1 PathHunter CXCR6 beta-arrestin, luminescence; inhibition, % at 20 µM; 360,000 tested, 0.36% active; in the data active = inhibition above about 34%, passing the limit was not always enough;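 also: antagonist mode with CXCL16 agonist at 10 nM final; 0% = 10 nM CXCL16 with DMSO and 100% = unstimulated wells without agonist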
Target sequence (O00574 whole entry, looked up): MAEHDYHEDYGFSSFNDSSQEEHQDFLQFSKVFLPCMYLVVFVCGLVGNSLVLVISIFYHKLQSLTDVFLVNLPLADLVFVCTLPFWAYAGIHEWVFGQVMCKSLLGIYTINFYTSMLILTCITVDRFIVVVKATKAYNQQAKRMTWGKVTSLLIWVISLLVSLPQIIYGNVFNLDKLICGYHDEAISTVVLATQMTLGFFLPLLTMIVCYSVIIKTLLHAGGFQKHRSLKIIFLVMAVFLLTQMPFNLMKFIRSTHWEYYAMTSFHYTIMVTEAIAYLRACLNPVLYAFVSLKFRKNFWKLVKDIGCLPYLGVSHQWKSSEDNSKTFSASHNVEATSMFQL
APJ antagonist – antagonists of human APJ apelin receptor; P35414; inhibition, % at 20 µM; CHO-K1 APJ beta-arrestin complementation, luminescence; 330,000 tested, 0.32% active;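 active = inhibition above about 40% at 20 µM, limit read from the data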;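 also: cells challenged with 10 nM apelin-13 agonist together with compound; plate controls were apelin-13 plus DMSO wells for no effect and DMSO wells lacking apelin-13 for full effect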
EBI2 block – EBI2 (human) antagonism; 360,000 tested, 0.81% active; AID 651636; inhibition, % at 5 µM; EBI2 beta-arrestin recruitment, luminescence, 7a,25-OHC stimulated; P32249; in the data active = inhibition above about 38%;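 also: enzyme fragment complementation signal reports receptor beta-arrestin coupling in cells; 0% = agonist plus DMSO wells and 100% = wells without agonist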
m5-HT2A agonist – mouse HTR2A agonism via beta-arrestin recruitment | 360,000 tested, 0.66% active | CHO-K1 mHTR2A beta-arrestin complementation, luminescence; percent of 30 µM serotonin response | activation, % at 7.6 µM | P35363;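 active = activation above a run cutoff, the mean activation of all tested compounds plus 3 SD, cut at about 14% in these data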;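 also: 0% = plate median of compound wells and 100% = 30 µM serotonin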
CCR6 antagonist – blocks CCL20-driven beta-arrestin recruitment at human CCR6; 340,000 tested, 0.49% active; inhibition, % at 20 µM; CHO-K1 CCR6 PathHunter beta-arrestin, luminescence, CCL20-stimulated;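 active = compounds whose inhibition of the agonist-driven luminescence signal at 20 µM reaches about 50%, limit read from the data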;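 also: cells stimulated with CCL20 at 14 nM final; plate controls were DMSO with CCL20 for no effect and DMSO without agonist for full effect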
Target sequence (P51684 whole entry, looked up): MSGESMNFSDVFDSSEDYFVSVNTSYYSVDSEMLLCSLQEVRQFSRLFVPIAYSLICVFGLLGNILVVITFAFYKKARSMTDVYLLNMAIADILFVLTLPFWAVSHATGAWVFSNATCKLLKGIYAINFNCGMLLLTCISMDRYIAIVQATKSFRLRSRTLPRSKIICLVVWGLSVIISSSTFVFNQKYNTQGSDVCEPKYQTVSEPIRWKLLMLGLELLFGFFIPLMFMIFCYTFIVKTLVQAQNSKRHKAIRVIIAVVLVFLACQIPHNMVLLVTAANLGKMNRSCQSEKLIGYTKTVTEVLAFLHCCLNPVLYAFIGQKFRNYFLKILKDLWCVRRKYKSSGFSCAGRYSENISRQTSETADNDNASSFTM
EBI2 antag conf – EBI2 (human) antagonism, single concentration confirmation. shares compounds with EBI2 block. EBI2 beta-arrestin luminescence, 7a,25-OHC antagonism. inhibition, % at 5 µM. 2,400 tested, 29% active;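 active = inhibition of at least 50%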
EBI2 ag – EBI2 agonism counter-screen; shares compounds with EBI2 block; EBI2-expressing cells, agonist mode, luminescence, 60 min; 0% vehicle, 100% 7α,25-dihydroxycholesterol control; activation, % at 5 µM; 2,400 tested, under 10 active; AID 652000;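 active = activation of at least 50%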
bGal counter – counter-screen for EBI2 antagonists: E. coli beta-galactosidase inhibition | shares compounds with EBI2 block | purified beta-galactosidase, luminescent Galacton Star, 15 min | inhibition, % at 5 µM | 2,400 tested, 1% active | AID 652176;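 active = replicate-average signal at least 3 plate SD below neutral wells, shown as high inhibition, flagging enzyme-inhibiting false positives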;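 also: 0% = DMSO wells with enzyme and 100% = wells lacking enzyme; higher means stronger loss of beta-gal luminescence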
Active calls of the source: *.

`Cc1ccc(-c2cc(C#N)c(=O)n(Cc3c(Cl)cccc3Cl)c2)cc1` gave APJ agonist 2.0, CXCR6 block 5.3, APJ antagonist -20.6, EBI2 block 46.8*, m5-HT2A agonist -1.8, CCR6 antagonist -2.6, EBI2 antag conf 16.8, EBI2 ag 0.5 and bGal counter -6.7.
`Cn1nccc1C(=O)N(CCN1CCCCC1)CC1CCCN(C2CCCC2)C1` (stereo unspecified) gave APJ agonist -0.7, CXCR6 block 11.0, APJ antagonist -3.8, EBI2 block -2.7, m5-HT2A agonist 6.2 and CCR6 antagonist -7.9.
For N#Cc1ccc(C(=O)Nc2cc(S(=O)(=O)Nc3ccc(Cl)cc3)ccc2N2CCCCC2)cc1 the results were APJ agonist -0.7, CXCR6 block -4.6, APJ antagonist -15.2, EBI2 block 52.4*, m5-HT2A agonist 0.4, CCR6 antagonist 13.1, EBI2 antag conf 33.4, EBI2 ag 0.8 and bGal counter 3.5.
Screening Cc1ccc(C)c(S(=O)(=O)NCc2ccc3c(c2)OCO3)c1 returned APJ agonist 3.0, CXCR6 block 11.6, APJ antagonist 15.7, EBI2 block 4.5, m5-HT2A agonist 2.6 and CCR6 antagonist 9.1.
For Cc1ccc2cc(NC(=O)C3(C)CCN(C)C3)ccc2n1 (stereo unspecified) the results were CXCR6 block -2.8, EBI2 block -18.5 and m5-HT2A agonist -5.4.
For CCC(C(=O)c1ccc2ncccc2c1)c1ccccc1 (stereo unspecified) the results were APJ agonist -3.6, CXCR6 block -1.8, APJ antagonist 10.2, EBI2 block 60.9*, m5-HT2A agonist -3.4, CCR6 antagonist 10.1, EBI2 antag conf 46.2, EBI2 ag 1.4 and bGal counter -2.6.
CCOC(=O)/C(C#N)=C/c1c(Oc2cccc(C)c2)nc2ccccn2c1=O was read as APJ agonist 0.4, CXCR6 block 5.8, APJ antagonist -5.0, EBI2 block 35.5, m5-HT2A agonist 1.9 and CCR6 antagonist 5.0.
O=C(NCc1ccc(F)cc1)c1cc2c(s1)CS(=O)(=O)C2 was read as APJ agonist -0.9, CXCR6 block 3.9, APJ antagonist -0.3, EBI2 block -5.6, m5-HT2A agonist 2.3 and CCR6 antagonist -4.0.
For Cn1cc(Br)c(C(=O)NN2C(=O)C3C(C2=O)C2C=CC3C23CC3)n1 (stereo unspecified) the results were APJ agonist -2.2, CXCR6 block -1.1, APJ antagonist 5.8, EBI2 block 1.2, m5-HT2A agonist 0.7 and CCR6 antagonist -9.3.
For COc1ccccc1/C=C/C(=O)Oc1cccc2cccnc12 the results were APJ agonist -3.2, CXCR6 block 2.6, APJ antagonist 0.9, EBI2 block -0.3, m5-HT2A agonist 0.1 and CCR6 antagonist 13.3.
COC(=O)C(=O)C1CCc2c(Cl)cc(OC)c(OC)c2C1=O (stereo unspecified) was read as CXCR6 block -5.8, EBI2 block -25.8, m5-HT2A agonist -3.9 and CCR6 antagonist -7.9.
Screening Cc1cc2nc(-c3ccc(SCc4ccc(C#N)cc4)nc3)[nH]c2cc1C returned APJ agonist 8.6, CXCR6 block -5.9, APJ antagonist -6.9, EBI2 block 56.1*, m5-HT2A agonist -4.5, CCR6 antagonist -5.5, EBI2 antag conf 40.5, EBI2 ag 0.2 and bGal counter -9.0.
For Fc1ccc(/C=C\c2nccc3c2[nH]c2ccccc23)cc1 the results were APJ agonist 1.7, CXCR6 block -1.5, APJ antagonist -11.8, EBI2 block 49.3*, m5-HT2A agonist -2.8, CCR6 antagonist -0.5, EBI2 antag conf 28.5, EBI2 ag -0.6 and bGal counter -8.6.
C=CCn1c(C2CC2)n[nH]c1=S was read as APJ agonist -1.4, CXCR6 block -1.0, APJ antagonist 4.5, EBI2 block -3.8, m5-HT2A agonist 5.8 and CCR6 antagonist 5.2.
`Cc1c(C(=O)N2CCN(C(c3ccccc3)c3ccccc3)CC2)oc2ccccc12` gave APJ agonist -3.9, CXCR6 block -1.4, APJ antagonist 8.7, EBI2 block 87.3*, m5-HT2A agonist 3.8, CCR6 antagonist 17.8, EBI2 antag conf 40.3, EBI2 ag -0.7 and bGal counter -5.0.
O=C(CN1CCN(S(=O)(=O)c2ccc(Br)cc2)CC1)N/N=C/c1cccs1 was read as APJ agonist -2.1, CXCR6 block 0.7, APJ antagonist 7.8, EBI2 block 40.8, m5-HT2A agonist -2.5 and CCR6 antagonist 11.0.
`COc1ccc(-c2nc3c4c(ncn3n2)-c2ccccc2CC42CCCC2)cc1` gave APJ agonist -0.9, CXCR6 block 9.9, APJ antagonist -11.8, EBI2 block 2.7, m5-HT2A agonist 0.1 and CCR6 antagonist 8.6.
Screening O=C(COc1ccc(Cl)cc1)N1CCN(S(=O)(=O)c2cc(F)ccc2F)CC1 returned CXCR6 block -3.6, EBI2 block 86.7*, m5-HT2A agonist 0.8, EBI2 antag conf 68.1*, EBI2 ag 1.6 and bGal counter 5.2.
For COc1cccc2cc(C(=O)N3CCN(c4ccc(C)cc4C)CC3)c(=O)oc12 the results were APJ agonist 3.2, CXCR6 block 0.1, APJ antagonist 13.5, EBI2 block 46.9*, m5-HT2A agonist -1.6, CCR6 antagonist -14.2, EBI2 antag conf 32.8, EBI2 ag 0.7 and bGal counter 8.5.
Screening O=C(/C=C/c1ccc(Br)cc1)NC1CCCCCC1 returned APJ agonist -1.6, CXCR6 block -1.8, APJ antagonist 11.8, EBI2 block 64.5*, m5-HT2A agonist -1.2, CCR6 antagonist 7.8, EBI2 antag conf 60.7*, EBI2 ag -0.6 and bGal counter 9.4.
Screening O=C(/C=C/c1ccc(Cl)cc1)N1CCN(Cc2ccccc2)CC1 returned APJ agonist 0.0, CXCR6 block -0.5, APJ antagonist -3.0, EBI2 block 96.7*, m5-HT2A agonist -0.6, CCR6 antagonist -0.7, EBI2 antag conf 88.6*, EBI2 ag 2.5 and bGal counter 0.0.
For O=C(NC(=S)Nc1ccc(Oc2ccccc2)cc1)c1ccc(Cl)cc1 the results were APJ agonist -0.4, CXCR6 block 28.4, APJ antagonist 15.9, EBI2 block -6.6, m5-HT2A agonist 1.4 and CCR6 antagonist 46.1.
`O=C(/C=C/c1ccc(F)cc1)N1CCN(S(=O)(=O)/C=C/c2ccccc2)CC1` gave APJ agonist 0.0, CXCR6 block 2.3, APJ antagonist -24.2, EBI2 block 94.6*, m5-HT2A agonist -1.7, CCR6 antagonist 22.7, EBI2 antag conf 88.9*, EBI2 ag 0.1 and bGal counter 7.6.
